Screening data deposited in PubChem by The Scripps Research Institute Molecular Screening Center.
M1 PAM: human M1 muscarinic receptor positive allosteric modulators, primary screen, CHO-K1 cells, Fluo-8 calcium fluorescence, 1536-well. CHO-K1 hM1, ACh EC20; 0% = ACh EC20, 100% = maximal ACh. activation, % at 3 µM. hit rate 0.088% among 360,000. AID 588819, 2011; in the data active means activation above about 19%, passing the limit was not always enough
M1 ag: human M1 muscarinic receptor agonists, primary screen, Fluo-8 calcium fluorescence, CHO-K1 cells, HTS; Muscarinic acetylcholine receptor M1 (Homo sapiens), P11229; CHO-K1 hM1, agonist mode; 0% DMSO, 100% acetylcholine EC100; activation, % at 3 µM; hit rate 0.33% among 360,000; AID 588814, 2011;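 active means activation above the run's mean compound activation plus 3 SD, cut at about 16% in these data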;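 further: peak over basal fluorescence ratio within a 140 s kinetic read after compound addition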
TAAR1 antag: human TAAR1 antagonists, primary screen, Fluo-8 calcium fluorescence, CHO RD-HGA16 cells; antagonist; inhibition, % at 3 µM; hit rate 1.5% among 360,000;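 active means inhibition above a per-plate cutoff, the mean inhibition of test compounds on that plate plus 3 SD, cut at about 49% in these data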;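 further: 0% = DMSO plus EC80 beta-PEA response and 100% = DMSO alone without agonist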
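Material: CHO RD-HGA16 cells bearing hTAAR1; compound dosing: one-point dosing, 3 µM nominal final; schedule: dye loading 75 min at 37 °C, then 30 min room temperature; measured by: calcium fluorescence with Fluo-8; control set: vehicle and agonist controls; replication: n of 1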
TAAR1 ag: human TAAR1 agonists, primary screen, Fluo-8 calcium fluorescence, CHO RD-HGA16 cells; vehicle wells 0%, saturating PEA agonist 100%; hit rate 0.99% among 360,000; Trace amine-associated receptor 1 (Homo sapiens), Q96RJ0; activation, % at 3 µM;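 active means activation above the mean activation of all test compounds in the run plus 3 SD, cut at about 38% in these data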
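System: CHO-derived RD-HGA16 cells with stable Gα16 and human TAAR1 / Times: 17-24 h plating, Fluo-8 75 min 37 °C, 30 min RT / Technique: calcium-sensitive Fluo-8 signal, excitation 470-495, emission 515-575 nm / Measure: % activation relative to PEA EC100 response / Benchmarks: DMSO and PEA EC100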
CHRM1 antagonist: human M1 muscarinic receptor antagonists, primary screen, CHO-K1 cells, Fluo-8 calcium fluorescence, 1536-well; hit rate 1.3% among 360,000; CHO-K1 hM1, ACh EC80 antagonist; inhibition, % at 3 µM;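 active means percent inhibition above its own plate's cutoff, namely the mean of that plate's compound wells plus 3 SD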;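 further: peak over basal fluorescence ratio during 140 s after agonist addition; 0% = ACh EC80 plus DMSO and 100% = DMSO alone without agonist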
m5-HT2A agonist: mouse Htr2a agonists via beta-arrestin recruitment, primary screen, cell-based, luminescence. activation, % at 7.6 µM. CHO-K1 mHTR2A beta-arrestin complementation; percent of 30 µM serotonin response. hit rate 0.66% among 360,000. 5-hydroxytryptamine receptor 2A (Mus musculus), P35363;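 active means activation above a run cutoff, the mean activation of all tested compounds plus 3 SD, cut at about 14% in these data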;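 further: 0% = plate median of compound wells and 100% = 30 µM serotonin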
Target sequence (P35363 whole entry, looked up): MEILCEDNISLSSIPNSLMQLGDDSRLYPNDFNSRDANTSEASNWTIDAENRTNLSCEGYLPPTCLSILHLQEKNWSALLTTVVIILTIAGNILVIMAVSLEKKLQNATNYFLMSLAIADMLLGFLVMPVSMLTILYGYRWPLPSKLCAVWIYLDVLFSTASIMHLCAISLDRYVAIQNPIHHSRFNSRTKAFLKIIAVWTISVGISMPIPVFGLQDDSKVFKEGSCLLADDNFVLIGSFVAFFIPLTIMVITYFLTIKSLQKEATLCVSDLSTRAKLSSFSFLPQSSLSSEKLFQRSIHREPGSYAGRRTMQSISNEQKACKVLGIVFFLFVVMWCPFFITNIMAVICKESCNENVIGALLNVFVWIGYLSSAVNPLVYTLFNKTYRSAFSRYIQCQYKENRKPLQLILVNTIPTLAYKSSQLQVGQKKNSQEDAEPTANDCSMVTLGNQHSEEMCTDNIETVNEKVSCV
* hit, by the source's call; . = no result given. Most compounds without a hit are left out; they make up all but 3.9% or so of the library.

SMILES	M1 PAM	M1 ag	TAAR1 antag	TAAR1 ag	CHRM1 antagonist	m5-HT2A agonist
CCOC(=O)CNC(=S)N(CCCN1CCN(C)CC1)Cc1cccs1	13	-1	9	4	0	-7
OC(COc1ccc(Cl)cc1)CN1CCC(Cc2ccccc2)CC1 (stereo unspecified)	-13	0	8	41*	10	-20
Cc1ccccc1N1CCN(C2CCCN(C(=O)c3noc4c3CCCC4)C2)CC1 (stereo unspecified)	-3	-6	-28	-2	0	-9
O=C1c2cccc3cccc(c23)C(=O)N1CCCc1n[nH]c(=S)n1-c1ccccc1	-8	0	2	1	31*	8
COc1ccc(C2C(C(C)=O)=C(C)N=c3s/c(=C\c4cc(C)n(C)c4C)c(=O)n32)c(OC)c1 (stereo unspecified)	-6	15	30	41*	17	-3
Cc1[nH]c2ccccc2c1/C=N/NC(=O)c1cc(-c2cccs2)[nH]n1	-8	-2	58*	16	7	-6
NC(=O)c1nsc(C(=O)N(CC(=O)NCc2ccccc2)c2ccc(F)cc2)c1N	8	8	-6	11	-9	11
CCOC(=O)C1=C(CCl)NC(=O)NC1c1ccc2c(c1)OCO2 (stereo unspecified)	20	1	14	0	-9	-1
CC(O)c1ccc(Oc2cnccn2)cc1 (stereo unspecified)	19	-2	-1	2	-11	-2
OC1(c2ccc(OC(F)F)cc2)CSC(=Nc2cccnc2)N1C1CC1 (stereo unspecified)	-16	1	9	6	21*	7
CC(=O)c1ccc(Nc2nc(C(N)C3CCCCC3)cs2)cc1 (stereo unspecified)	6	3	-21	4	-14	-4
O=C(Nc1ccccc1N1CCN(C(=O)c2ccccc2)CC1)c1ccc([N+](=O)[O-])o1	-11	-7	55*	12	10	1
CCCc1cc(N2CCCC(C(=O)NCc3ccc4c(c3)OCO4)C2)n2ncnc2n1 (stereo unspecified)	28*	-6	-2	2	7	2
Cc1c(NC(=O)N(C)c2ccccc2)c(=O)n(-c2ccccc2)n1C	2	-2	-27	1	-2	6
COc1ccccc1OCCNC(=O)CN(c1cccc(C)c1)S(=O)(=O)c1ccccc1	-8	-1	49*	5	10	-3
CCN(CC)S(=O)(=O)c1cccc(C(=O)NCC(c2ccccc2)N(C)C)c1 (stereo unspecified)	-36	-15	-4	4	55*	5
COc1ccc(-c2ccc(C(=O)Nc3cccc(NS(C)(=O)=O)c3)c3occc23)c(C)c1	-12	-3	71*	3	28	-1
COc1ccc(CN(C(=O)Cc2c[nH]c3ccccc23)C(C(=O)NC2CCCCC2)c2ccc(C)o2)cc1 (stereo unspecified)	-10	-7	44	6	14	0
COc1cccc(CN(C)C(=O)c2cccc(S(=O)(=O)N3CCN(c4ccc(F)cc4)CC3)c2)c1OC	-10	-2	30	3	28*	-2
COc1ccc(NC(=O)CSc2ncc(-c3ccc(F)cc3)n2Cc2ccco2)cc1	-10	-3	26	5	19	-5
Cc1nn(CC(=O)O)c(C)c1Cl	8	-3	-26	9	-12	9
COc1ccc(C(CNC(=O)c2ccc(S(=O)(=O)Nc3ccc(F)cc3)cc2)N(C)C)cc1 (stereo unspecified)	3	-7	17	45*	-6	-3
COc1ccc(N2CCN(C3CCCN(C(=O)C4=C(C)OCCO4)C3)CC2)cc1 (stereo unspecified)	7	0	-36	12	0	-3
